Each structure is given as a SMILES string. A value given as a limit tells only on which side of the number the result lay.

For one data set, the species on record is Homo sapiens. Kind of data set: Selectivity index, ratio of EC2x for human Kv7.4/5 expressed in HEK293 cells to EC2x for EC2x for human Kv7.2/3 expressed in HEK293 cells. Format: cell-based. An outline of the steps: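 Selectivity index calculated as EC2x(Kv7.4/Kv7.5) divided by EC2x(Kv7.2/Kv7.3). Both EC2x values came from IonWorks Barracuda automated electrophysiology in HEK293 cells, using 10-point concentration curves and the doubled-conductance definition at 15% activation voltage.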

Data set [1] deals with T1, Potassium voltage-gated channel subfamily KQT member 4 (Homo sapiens) (UniProt P56696).
T1 sequence (whole entry): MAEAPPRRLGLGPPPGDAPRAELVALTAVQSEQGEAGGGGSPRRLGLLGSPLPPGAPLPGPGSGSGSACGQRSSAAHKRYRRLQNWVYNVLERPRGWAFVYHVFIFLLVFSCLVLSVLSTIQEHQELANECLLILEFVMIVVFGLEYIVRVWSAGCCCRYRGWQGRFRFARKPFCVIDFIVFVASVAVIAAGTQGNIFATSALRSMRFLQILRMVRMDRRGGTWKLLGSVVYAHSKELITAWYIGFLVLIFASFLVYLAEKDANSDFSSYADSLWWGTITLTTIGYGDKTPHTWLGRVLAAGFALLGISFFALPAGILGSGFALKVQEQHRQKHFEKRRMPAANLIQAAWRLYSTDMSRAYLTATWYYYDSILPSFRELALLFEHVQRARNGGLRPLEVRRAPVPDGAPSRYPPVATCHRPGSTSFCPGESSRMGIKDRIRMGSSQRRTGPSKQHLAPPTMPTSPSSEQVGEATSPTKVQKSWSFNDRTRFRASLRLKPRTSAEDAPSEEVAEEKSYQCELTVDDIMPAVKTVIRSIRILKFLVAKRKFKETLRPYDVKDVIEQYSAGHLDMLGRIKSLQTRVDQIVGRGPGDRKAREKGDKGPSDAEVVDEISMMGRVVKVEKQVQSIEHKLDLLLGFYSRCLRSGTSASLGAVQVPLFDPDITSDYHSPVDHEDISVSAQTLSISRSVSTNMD
The data set is described as follows: Agonist activity at human Kv7.4 expressed in HEK293 cells assessed as drug concentration that doubles the conductance at voltage leading to 15% channel activation at holding potential of at -80 mV by whole cell patch clamp electrophysiology assay. Format: cell-based. Put shortly: (§1)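 High-throughput automated electrophysiology on an IonWorks Barracuda platform using HEK293 cells expressing the human channel. Ten-point concentration–response curves were run. EC2x is the agonist concentration that doubles conductance at the voltage giving 15% channel activation. Values come from 2–5 individual assay determinations and are given as mean ± SD. The reference agonist was run in 6–431 repeats.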
In general terms: The patch-clamp technique gives a direct electrical read-out from membranes.

In data set [2] the target is Voltage-gated potassium channel, KQT; KCNQ2(Kv7.2)/KCNQ3(Kv7.3) (Homo sapiens) (UniProt O43526+O43525). The data set is described as follows: Agonist activity at human Kv7.2/Kv7.3 expressed in HEK293 cells assessed as drug concentration that doubles the conductance at voltage leading to 15% channel activation at holding potential of at -80 mV by whole cell patch clamp electrophysiology assay. Format: cell-based. An outline of the steps:
as §1

Data set [3] has as its target KCNQ4/KCNQ5 (Homo sapiens) (UniProt Q9NR82+P56696). The data set is described as follows: Agonist activity at human Kv7.4/Kv7.5 expressed in HEK293 cells assessed as drug concentration that doubles the conductance at voltage leading to 15% channel activation at holding potential of at -80 mV by whole cell patch clamp electrophysiology assay. Format: cell-based. Put shortly: as §1

Data set [4] deals with Voltage-gated potassium channel KCNQ3/KCNQ5 (Homo sapiens) (UniProt O43525+Q9NR82). The data set is described as follows: Agonist activity at human Kv7.3/Kv7.5 expressed in HEK293 cells assessed as drug concentration that doubles the conductance at voltage leading to 15% channel activation at holding potential of at -80 mV by whole cell patch clamp electrophysiology assay. Format: cell-based. Put shortly: as §1

For data set [5], the target named is Voltage-gated potassium channel, KQT; KCNQ2(Kv7.2)/KCNQ3(Kv7.3) (Homo sapiens, UniProt O43525+O43526). The data set is described as follows: Agonist activity at human Kv7.2/Kv7.3 expressed in CHO cells at holding potential of at -85 mV by whole cell patch clamp electrophysiology assay. Format: cell-based.
Data set [6] in a line: Half life in human liver microsomes. Format: ADME, Microsome. An outline of the steps:
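Stability was measured by incubation with pooled human liver microsomes. Half-life is reported in minutes.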
A general note: Liver microsomes are vesicles of endoplasmic reticulum, rich in cytochrome P450 enzymes.

Voltage-gated potassium channel, KQT; KCNQ2(Kv7.2)/KCNQ3(Kv7.3), sequence (O43526 whole entry): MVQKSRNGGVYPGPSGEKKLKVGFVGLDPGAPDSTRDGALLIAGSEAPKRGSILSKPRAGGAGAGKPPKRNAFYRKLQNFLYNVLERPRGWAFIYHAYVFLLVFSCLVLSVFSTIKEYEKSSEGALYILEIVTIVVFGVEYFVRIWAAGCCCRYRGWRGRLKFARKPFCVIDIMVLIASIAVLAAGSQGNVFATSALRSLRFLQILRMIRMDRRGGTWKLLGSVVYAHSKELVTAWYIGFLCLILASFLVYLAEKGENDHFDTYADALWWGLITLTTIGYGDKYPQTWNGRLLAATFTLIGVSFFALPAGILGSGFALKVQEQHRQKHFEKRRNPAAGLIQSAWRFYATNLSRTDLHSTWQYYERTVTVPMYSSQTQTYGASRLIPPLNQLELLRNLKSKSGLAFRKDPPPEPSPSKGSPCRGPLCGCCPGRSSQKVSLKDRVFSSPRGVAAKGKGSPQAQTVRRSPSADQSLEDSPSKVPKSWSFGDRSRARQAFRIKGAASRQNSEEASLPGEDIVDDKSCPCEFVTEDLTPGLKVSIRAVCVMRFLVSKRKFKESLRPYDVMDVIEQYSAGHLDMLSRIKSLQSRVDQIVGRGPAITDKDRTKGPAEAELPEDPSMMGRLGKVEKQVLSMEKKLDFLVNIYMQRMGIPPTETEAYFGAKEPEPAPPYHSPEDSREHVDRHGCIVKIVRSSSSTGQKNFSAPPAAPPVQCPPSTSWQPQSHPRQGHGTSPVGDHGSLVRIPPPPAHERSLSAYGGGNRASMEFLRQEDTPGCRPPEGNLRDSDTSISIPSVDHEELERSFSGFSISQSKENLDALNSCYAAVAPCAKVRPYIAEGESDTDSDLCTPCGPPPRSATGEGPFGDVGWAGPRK
Voltage-gated potassium channel, KQT; KCNQ2(Kv7.2)/KCNQ3(Kv7.3), sequence (O43525 whole entry): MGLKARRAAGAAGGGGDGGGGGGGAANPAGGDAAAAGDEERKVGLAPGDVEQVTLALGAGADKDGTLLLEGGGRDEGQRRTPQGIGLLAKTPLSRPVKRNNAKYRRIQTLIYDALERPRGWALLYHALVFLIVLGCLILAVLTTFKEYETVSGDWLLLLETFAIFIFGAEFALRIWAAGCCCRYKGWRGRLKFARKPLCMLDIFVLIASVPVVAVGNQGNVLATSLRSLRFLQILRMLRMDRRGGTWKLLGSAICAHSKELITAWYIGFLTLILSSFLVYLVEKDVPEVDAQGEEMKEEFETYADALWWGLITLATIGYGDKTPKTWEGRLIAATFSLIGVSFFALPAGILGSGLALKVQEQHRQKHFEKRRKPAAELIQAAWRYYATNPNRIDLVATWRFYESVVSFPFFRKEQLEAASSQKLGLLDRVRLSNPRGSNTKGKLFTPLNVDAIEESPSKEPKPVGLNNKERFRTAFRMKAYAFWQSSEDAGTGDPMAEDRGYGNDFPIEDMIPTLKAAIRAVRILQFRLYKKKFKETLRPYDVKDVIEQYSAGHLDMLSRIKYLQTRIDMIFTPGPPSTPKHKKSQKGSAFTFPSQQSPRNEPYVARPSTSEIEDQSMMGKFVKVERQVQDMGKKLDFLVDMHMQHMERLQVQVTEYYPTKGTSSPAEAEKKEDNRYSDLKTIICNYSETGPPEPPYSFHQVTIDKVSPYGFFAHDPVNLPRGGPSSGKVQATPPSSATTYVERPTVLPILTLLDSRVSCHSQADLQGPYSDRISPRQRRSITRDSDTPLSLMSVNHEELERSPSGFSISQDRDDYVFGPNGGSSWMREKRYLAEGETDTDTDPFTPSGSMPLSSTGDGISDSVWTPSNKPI

As for `Nc1c(NC(=O)OC2CC2)ccc(NCc2ccc(C(F)(F)F)nc2)c1F`, the Selectivity Index in the data set listed under Homo sapiens was determined as 1.9. Moreover, the EC2 stood at 1.13 µM in data set [1], 0.71 µM in data set [2], 1.36 µM in data set [3] and 0.69 µM in data set [4].

With `CCOC(=O)Nc1ccc(NCc2cccc(C(F)(F)F)c2)c(F)c1N`, in the data set listed under Homo sapiens, the Selectivity Index worked out at 4.7. The EC2 in data set [1] came out at 0.4 µM; in data set [2] it was 0.14 µM; in data set [3], 0.66 µM; in data set [4] it was 0.2 µM.

Turning to `CCOC(=O)Nc1ccc(NCc2ccc(C(F)(F)F)cc2F)c(F)c1N`, the Selectivity Index in the data set filed under Homo sapiens came to 1.7. For the same compound, the EC2 in data set [1] was 0.11 µM; in data set [2], 0.18 µM; in data set [3], 0.3 µM; in data set [4] it was 0.34 µM.

Consider `CCOC(=O)Nc1cc(F)c(NCc2ccc(C(F)(F)F)cc2)cc1N`, for which the Selectivity Index in the data set listed under Homo sapiens was over 7. The EC2 is 4.65 µM in data set [1], 1.26 µM in data set [2], over 10 µM in data set [3] and over 10 µM in data set [4].

For the compound `Nc1c(NC(=O)OC2CC2)ccc(NCc2ccc(C(F)(F)F)cn2)c1F`, the Selectivity Index in the data set filed under Homo sapiens amounted to 1.2. Besides, the EC2 amounted to 0.9 µM in data set [1], 0.79 µM in data set [2], 0.96 µM in data set [3] and 0.72 µM in data set [4].

On to `Nc1c(F)c(NCc2ccc(C(F)(F)F)cc2F)c(F)c(F)c1NC(=O)OC1CC1`, for which the EC2 in data set [1], in data set [2], in data set [3] and in data set [4] was over 10 µM throughout.

With `Nc1c(NC(=O)OC2CC2)ccc(NCc2ncc(C(F)(F)F)cc2F)c1F`, in the data set filed under Homo sapiens, the Selectivity Index was over 7. The EC2 in data set [1] is over 10 µM; in data set [2], 1.39 µM; in data set [3], over 10 µM; in data set [4] it was over 10 µM.

The EC50 is the concentration giving half of the maximal effect. In data set [5], `CCOC(=O)Nc1ccc(NCc2ccc(F)cc2)c(F)c1N` came in with an EC50 of 600 nM.

In the case of `Nc1c(NC(=O)OC2CC2)cc(F)c(NCc2ncc(C(F)(F)F)cc2F)c1F`, the EC2 in data set [1], in data set [2], in data set [3] and in data set [4] was over 10 µM in each case.

With `CCOC(=O)Nc1ccc(NCc2ccc(C(F)(F)F)c(C#N)n2)c(F)c1N`, in the data set filed under Homo sapiens, the Selectivity Index is 1.5. For the same compound, the EC2 in data set [1] was 2.17 µM; in data set [2], 1.6 µM; in data set [3] it was 2.33 µM; in data set [4], 1.3 µM.

As to `CCOC(=O)Nc1ccc(NCc2ccc(C(F)(F)F)cn2)c(F)c1N`, the Selectivity Index in the data set filed under Homo sapiens turned out to be 0.9. Moreover, the EC2 in data set [1] was 0.85 µM; in data set [2], 0.66 µM; in data set [3], 0.59 µM; in data set [4], 0.79 µM.

On to `Nc1c(NC(=O)OC2CC2)ccc(NCc2ccc(C(F)(F)F)cc2)c1F`, for which, in the data set filed under Homo sapiens, the Selectivity Index is 2.5. The EC2 in data set [1] turned out to be 0.38 µM; in data set [2], 0.11 µM; in data set [3], 0.28 µM; in data set [4] it was 0.23 µM.

A word on the half-life: it is how long it takes for the measured level to halve. Low values mean fast loss, high ones slow loss. With `CCOC(=O)Nc1ccc(NCc2ccc(C(F)(F)F)cc2)c(F)c1N`, the Selectivity Index in the data set listed under Homo sapiens worked out at 0.3. The EC2 in data set [1] turned out to be 0.1 µM; in data set [2], 0.26 µM; in data set [3], 0.09 µM; in data set [4] it was 0.29 µM. Further, the half-life in data set [6] was 5.73 h.

For `CCOC(=O)Nc1ccc(NCc2ccc(F)cc2)cc1N` [EZOGABINE], the EC2 in data set [2] was 0.33 µM; in data set [4], 0.34 µM. In data set [6], this compound gave a half-life of 16.2 h.

For the compound `CCOC(=O)Nc1ccc(NCc2ccc(F)cc2)nc1N`, the Selectivity Index in the data set filed under Homo sapiens was found to be 1.8. Moreover, the EC2 in data set [1] is 5.62 µM; in data set [2], 2 µM; in data set [3] it was 3.5 µM; in data set [4] it was 1.58 µM.

For `CCOC(=O)Nc1ccc(NCc2ccc(C(F)(F)F)nc2)c(F)c1N`, the Selectivity Index in the data set listed under Homo sapiens amounted to 2.1. Also, the EC2 in data set [1] was determined as 0.95 µM; in data set [2], 0.61 µM; in data set [3], 1.27 µM; in data set [4], 0.69 µM. The half-life in data set [6] was 6.77 h.

For `CCOC(=O)Nc1cc(C(F)(F)F)c(NCc2ccc(C(F)(F)F)cc2)c(F)c1N`, the EC2 in data set [1], in data set [2], in data set [3] and in data set [4] was over 10 µM each time.

Take `CCOC(=O)Nc1ccc(NCc2cccc(S(F)(F)(F)(F)F)c2)c(F)c1N`: in the data set listed under Homo sapiens, the Selectivity Index was 1.8. The EC2 is 0.65 µM in data set [1], 0.36 µM in data set [2], 0.65 µM in data set [3] and 0.21 µM in data set [4].

As for `Nc1c(F)c(NCc2ncc(C(F)(F)F)cc2F)cc(F)c1NC(=O)OC1CC1`, in the data set listed under Homo sapiens, the Selectivity Index is over 10. For the same compound, the EC2 in data set [1] is over 10 µM; in data set [2], 1 µM; in data set [3], over 10 µM; in data set [4], over 10 µM.

As for `Nc1c(NC(=O)OC2CC2)ccc(NCc2ccc(C(F)(F)F)cc2F)c1F`, the Selectivity Index in the data set filed under Homo sapiens was 0.6. Moreover, the EC2 in data set [1] amounted to 0.21 µM; in data set [2], 0.59 µM; in data set [3], 0.35 µM; in data set [4], 0.47 µM.

`Nc1c(F)c(NCc2ccc(C(F)(F)F)cc2F)cc(F)c1NC(=O)OC1CC1`: in the data set listed under Homo sapiens, the Selectivity Index is over 7. For the same compound, the EC2 was 0.55 µM in data set [1], 1.47 µM in data set [2], over 10 µM in data set [3] and over 10 µM in data set [4].

Consider `Nc1c(NC(=O)OC2CC2)cc(F)c(NCc2ccc(C(F)(F)F)cc2F)c1F`, for which, in the data set filed under Homo sapiens, the Selectivity Index was over 10. The EC2 in data set [1] was over 10 µM; in data set [2] it was 0.93 µM; in data set [3], over 10 µM; in data set [4], over 10 µM. In data set [6], this compound registered a half-life of 1.27 h.

Take `CC(C)OC(=O)Nc1ccc(NCc2ccc(C(F)(F)F)cc2)c(F)c1N`: the Selectivity Index in the data set listed under Homo sapiens was found to be 31. The EC2 is 0.19 µM in data set [1], 0.16 µM in data set [2], 4.98 µM in data set [3] and 0.16 µM in data set [4]. Besides, the half-life in data set [6] is 7.52 h.
